In publication PMC6195466 (Cell chemical biology, 2018):
Like-named read-outs stand apart in the source and are kept apart here.

Key:
mouse TLR9 = target: T1, mouse TLR9 (Mus musculus, UniProt Q9EQU3); experiment: IL-12p40 production in splenocytes from hTLR8tg/TLR7-KO mice, TLR9 agonist 1018; format: cell-based; settings: 1018 7.1 ug/mL
T1 sequence (Q9EQU3 26-1032): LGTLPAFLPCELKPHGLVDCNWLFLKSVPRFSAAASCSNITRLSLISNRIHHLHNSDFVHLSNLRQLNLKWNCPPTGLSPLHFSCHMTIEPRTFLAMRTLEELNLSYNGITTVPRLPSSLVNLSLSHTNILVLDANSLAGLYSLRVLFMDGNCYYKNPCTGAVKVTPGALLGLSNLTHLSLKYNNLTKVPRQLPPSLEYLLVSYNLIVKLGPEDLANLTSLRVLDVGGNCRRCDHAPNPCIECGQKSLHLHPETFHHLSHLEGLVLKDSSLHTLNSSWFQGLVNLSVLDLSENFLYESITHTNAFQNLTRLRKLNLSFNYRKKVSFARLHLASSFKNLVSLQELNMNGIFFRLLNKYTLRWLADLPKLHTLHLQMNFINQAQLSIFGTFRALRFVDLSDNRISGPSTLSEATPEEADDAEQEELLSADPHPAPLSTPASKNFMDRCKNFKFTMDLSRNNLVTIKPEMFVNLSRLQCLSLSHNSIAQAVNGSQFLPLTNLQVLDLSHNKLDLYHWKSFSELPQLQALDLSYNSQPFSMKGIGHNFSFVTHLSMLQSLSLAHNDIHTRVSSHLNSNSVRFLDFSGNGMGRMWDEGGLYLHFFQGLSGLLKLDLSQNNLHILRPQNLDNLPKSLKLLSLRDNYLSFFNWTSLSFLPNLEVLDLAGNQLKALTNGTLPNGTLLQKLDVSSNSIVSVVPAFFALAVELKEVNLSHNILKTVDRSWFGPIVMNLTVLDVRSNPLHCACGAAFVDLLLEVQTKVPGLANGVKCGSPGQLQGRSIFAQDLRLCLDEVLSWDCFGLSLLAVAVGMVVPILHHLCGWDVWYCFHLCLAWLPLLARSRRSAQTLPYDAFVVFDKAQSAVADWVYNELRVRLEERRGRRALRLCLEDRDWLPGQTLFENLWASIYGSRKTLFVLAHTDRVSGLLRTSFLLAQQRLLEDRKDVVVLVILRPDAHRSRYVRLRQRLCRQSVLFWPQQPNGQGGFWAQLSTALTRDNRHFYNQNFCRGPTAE
In short: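 Splenocytes from female […] mice carrying a human TLR8 transgene, prepared by straining and red-cell lysis. Incubated with a dilution series of test compound plus a constant amount of CpG phosphorothioate DNA oligonucleotide 1018 (TLR9 agonist) for 48 h. IL-12p40 measured in culture supernatants. Curves come from a single spleen.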

ectodomain of human TLR8 = settings: read-out: dissociation constant (Kd), et al., cited from earlier work
TLR7 = target: T2, TLR7 (Homo sapiens, UniProt Q9NYK1); experiment: TLR selectivity assay; format: cell-based; settings: HEK-Blue hTLR7 cells, R848 1 μg/mL
T2 sequence (Q9NYK1 27-1049): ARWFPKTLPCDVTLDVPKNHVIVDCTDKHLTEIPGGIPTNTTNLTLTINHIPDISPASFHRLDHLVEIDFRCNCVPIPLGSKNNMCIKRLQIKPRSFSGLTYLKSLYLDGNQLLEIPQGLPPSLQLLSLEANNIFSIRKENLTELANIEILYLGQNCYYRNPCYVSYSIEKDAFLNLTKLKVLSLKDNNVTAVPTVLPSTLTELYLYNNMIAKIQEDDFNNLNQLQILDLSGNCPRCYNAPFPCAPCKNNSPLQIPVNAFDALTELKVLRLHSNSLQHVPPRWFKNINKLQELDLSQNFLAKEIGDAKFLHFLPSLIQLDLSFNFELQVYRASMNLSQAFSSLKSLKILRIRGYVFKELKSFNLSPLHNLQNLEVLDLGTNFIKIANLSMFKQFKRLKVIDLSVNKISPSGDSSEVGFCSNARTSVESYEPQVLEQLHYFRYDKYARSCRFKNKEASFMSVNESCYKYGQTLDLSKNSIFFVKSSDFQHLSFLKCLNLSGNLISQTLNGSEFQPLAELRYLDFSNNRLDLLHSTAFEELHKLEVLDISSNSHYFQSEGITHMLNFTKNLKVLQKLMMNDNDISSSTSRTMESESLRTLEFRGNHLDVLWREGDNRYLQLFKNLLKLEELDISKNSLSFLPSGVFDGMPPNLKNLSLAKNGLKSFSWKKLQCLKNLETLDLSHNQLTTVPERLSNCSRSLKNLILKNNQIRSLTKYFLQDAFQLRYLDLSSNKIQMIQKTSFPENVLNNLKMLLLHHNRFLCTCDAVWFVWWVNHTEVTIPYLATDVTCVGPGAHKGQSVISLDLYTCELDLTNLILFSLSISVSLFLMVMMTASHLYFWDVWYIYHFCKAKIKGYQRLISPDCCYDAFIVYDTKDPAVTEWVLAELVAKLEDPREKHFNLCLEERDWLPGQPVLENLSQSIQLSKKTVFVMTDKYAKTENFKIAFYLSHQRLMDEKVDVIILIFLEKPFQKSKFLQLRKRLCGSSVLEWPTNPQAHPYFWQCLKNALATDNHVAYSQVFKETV
In short: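 HEK-Blue hTLR7 cells were seeded at 7.5 × 10^4 cells/well in DMEM with 10% heat-inactivated FBS. Cells received R848 (1 μg/mL) with varied test-compound concentrations for 24 h at 37 °C, 5% CO2. Supernatant SEAP was developed with Quanti-Blue (30 min–1 h, 37 °C) and read at 620 nm. Normalised with R848-only as 100% and untreated as 0% activation. Three biological replicates, each in triplicate.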

nuclear NF-κB = format: cell-based, human; settings: concentration of 500 nM, THP-1 cells, R848 1 μg/mL, Figure S2
In short: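 THP-1 cells were seeded at 2 × 10^6 cells/well and differentiated with PMA (100 ng/mL) for 24 h at 37 °C, 5% CO2. Medium was switched to unsupplemented RPMI, then R848 (1 μg/mL) plus test compound was added for 2 h. Nuclear fractions were extracted and quantified by BCA, run on 10% SDS-PAGE and blotted. Probed with anti-p65 (1:1000), then HRP anti-rabbit (1:10000), chemiluminescence. Lamin A/C was the nuclear control.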

SMILES: Cc1cc(-c2ccnc3cc(O)ccc23)ccc1O [CU-CPT9b]
- activity against mouse TLR9 (mouse TLR9): no activity
- Kd (ectodomain of human TLR8; ITC, ectodomain of human TLR8, ref Zhang, 2018): 21 nM
- effect on TLR7 (TLR7): not affected below ~μM concentration

SMILES: CCOCc1nc2c(N)nc3ccccc3c2n1CC(C)(C)O [R848, reference compound]
- Kd (ectodomain of human TLR8; TLR8 and R848, ref Tanji, 2015): 200 nM

SMILES: COc1ccc2c(-c3ccc(O)c(C)c3)ccnc2c1 [CU-CPT9a]
- activity against mouse TLR9 (mouse TLR9): no activity
- effect on TLR7 (TLR7): not affected below ~μM concentration
- reduction of nuclear NF-κB (nuclear NF-κB): significant reduction
